Results gathered from unrelated publications.
Lines come from different studies, so protocols differ.
Observed: cell growth or viability

Compound	cell line	method	time	IC50
CC(C(=O)NOCc1ccccc1)c1cccc(C(OC(=O)NOCc2ccccc2)c2ccccc2)c1 (stereo not shown)	L1210		48 h	9700 nM
COc1cc(C(=O)c2sc3c(OC)cccc3c2N)cc(OC)c1OC	L1210		48 h	33 nM
CC(C(=O)NC1CCCC1)c1cccc(C(OC(=O)NC2CCCC2)c2ccccc2)c1 (stereo not shown)	FM3A		48 h	12000 nM
C[C@H]1O[C@@H](O[C@H]2[C@@H](O)C[C@H](O[C@H]3[C@@H](O)C[C@H](O[C@H]4CC[C@@]5(C)[C@H](CC[C@@H]6[C@@H]5C[C@@H](O)[C@]5(C)[C@@H](C7=CC(=O)OC7)CC[C@]65O)C4)O[C@@H]3C)O[C@@H]2C)C[C@H](O)[C@@H]1O	GISTT1	resazurin	72 h	160 nM
Cc1n[nH]cc1-c1cc2nc([C@@H]3CC4CCN3CC4)[nH]c(=O)c2s1	COLO 205	MTT		36.7 nM
CC(C)=CCOc1c2occc2cc2ccc(=O)oc12	COLO 205	MTT	24 h	> 100000 nM
CC(C(=O)NCCc1ccccc1)c1cccc(C(OC(=O)NCCc2ccccc2)c2ccccc2)c1 (stereo not shown)	L1210		48 h	8200 nM
COc1ccc2c(c1)NC(=O)CN2c1nc(Cl)nc2c1COC2	MDA-MB-453	MTS	72 h	19.3 nM
CS(=O)(=O)c1ccc(S(=O)(=O)N2CCc3[nH]c4ccccc4c3C2)cc1	L6			> 250000 nM
C[C@@H]1C[C@H](O)[C@]2(O)O[C@@H]3C[C@@]4(C)[C@@H](CC[C@@H]5[C@@H]4CC[C@]4(C)[C@@H](C6=CC(=O)OC6)CC[C@]54O)C[C@H]3O[C@@H]2O1	L6	resazurin	72 h	7630 nM
COc1ccc2c(c1)NC(=O)CN2c1nc(C)nc(C)c1C	MDA-MB-453	MTS	72 h	4.3 nM
N.N.[Cl][Pt][Cl]	NCI-H460	MTT	72 h	3000 nM
CC(C(=O)N1CCCCC1)c1cccc(C(OC(=O)N2CCCCC2)c2ccccc2)c1 (stereo not shown)	FM3A		48 h	8000 nM
C[C@@H]1C[C@@]2(NCCS2)[C@]2(O)O[C@@H]3C[C@@]4(C=O)[C@@H](CC[C@@H]5[C@@H]4CC[C@]4(C)[C@@H](C6=CC(=O)OC6)CC[C@]54O)C[C@H]3O[C@@H]2O1	L6	resazurin	72 h	2740 nM
COc1cc(C(=O)c2cc3c(-c4ccccc4)c(OC)ccc3o2)cc(OC)c1OC	L1210		48 h	> 50000 nM
CC(C(=O)NC1CCCCC1)c1cccc(C(OC(=O)NC2CCCCC2)c2ccccc2)c1 (stereo not shown)	L1210		48 h	9600 nM
C[C@H]1O[C@@H](O[C@H]2[C@@H](O)C[C@H](O[C@H]3[C@@H](O)C[C@H](O[C@H]4CC[C@@]5(C)[C@H](CC[C@@H]6[C@@H]5CC[C@]5(C)[C@@H](C7=CC(=O)OC7)CC[C@]65O)C4)O[C@@H]3C)O[C@@H]2C)C[C@H](O)[C@@H]1O	GISTT1	resazurin	72 h	< 160 nM
COc1ccc(/C=C\c2cc(OC)c(OC)c(OC)c2)cc1O	L1210		48 h	2.8 nM
COc1cc([C@@H]2c3cc4c(cc3[C@H](O)[C@H]3COC(=O)[C@H]23)OCO4)cc(OC)c1OC	L6			4 ng/mL
